Columns and labels:
Nociceptin receptor = Nociceptin receptor (Homo sapiens, UniProt P41146); assay: Displacement of [3H]nociceptin from human recombinant NOP receptor expressed in CHO cells after 60 mins by microbeta scintillation counting; type: cell-based
[1] = Lipophilicity, log D of the compound by shake flask method; type: physicochemical; settings: octanol/water
Summary of the method: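 Shake-flask log D at pH 7.4 on the nonradioactive compound. Each enantiomer was measured.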

[2] = Drug uptake in SB612111-pretreated monkey cerebellum at 4.92 to 6.6 mCi, iv administered at 10 mins post SB612111-treatment measured from 10 to 120 mins by PET imaging analysis; type: ADME, organism-based, Macaca mulatta; settings: rhesus monkey, in vivo
[3] = Drug uptake in SB612111-pretreated monkey lateral temporal cortex at 4.92 to 6.6 mCi, iv administered at 10 mins post SB612111-treatment measured from 10 to 120 mins by PET imaging analysis; type: ADME, organism-based, Macaca mulatta; settings: rhesus monkey, in vivo
[4] = Drug uptake in monkey amygdala at 4.92 to 6.6 mCi, iv administered as bolus dose measured up to 20 mins by PET imaging analysis; type: ADME, organism-based, Macaca mulatta; settings: rhesus monkey, in vivo
[5] = Drug uptake in SB612111-pretreated monkey lateral temporal cortex at 4.92 to 6.6 mCi, iv administered at 10 mins post SB612111-treatment measured within 10 mins by PET imaging analysis; type: ADME, organism-based, Macaca mulatta; settings: rhesus monkey, in vivo
[6] = Drug uptake in SB612111-pretreated monkey hypothalamus at 4.92 to 6.6 mCi, iv administered at 10 mins post SB612111-treatment measured within 10 mins by PET imaging analysis; type: ADME, organism-based, Macaca mulatta; settings: rhesus monkey, in vivo
[7] = Drug uptake in SB612111-pretreated monkey caudate at 4.92 to 6.6 mCi, iv administered at 10 mins post SB612111-treatment measured from 10 to 120 mins by PET imaging analysis; type: ADME, organism-based, Macaca mulatta, Caudate nucleus; settings: rhesus monkey, in vivo
[8] = Drug uptake in SB612111-pretreated monkey hypothalamus at 4.92 to 6.6 mCi, iv administered at 10 mins post SB612111-treatment measured from 10 to 120 mins by PET imaging analysis; type: ADME, organism-based, Macaca mulatta; settings: rhesus monkey, in vivo
[9] = Drug uptake in monkey cerebellum at 4.92 to 6.6 mCi, iv administered as bolus dose measured at 120 mins by PET imaging analysis; type: ADME, organism-based, Macaca mulatta; settings: rhesus monkey, in vivo, 2 h
[10] = Drug uptake in SB612111-pretreated monkey caudate at 4.92 to 6.6 mCi, iv administered at 10 mins post SB612111-treatment measured within 10 mins by PET imaging analysis; type: ADME, organism-based, Macaca mulatta, Caudate nucleus; settings: rhesus monkey, in vivo
[11] = Drug uptake in SB612111-pretreated monkey cerebellum at 4.92 to 6.6 mCi, iv administered at 10 mins post SB612111-treatment measured within 10 mins by PET imaging analysis; type: ADME, organism-based, Macaca mulatta; settings: rhesus monkey, in vivo
[12] = Drug uptake in SB612111-pretreated monkey amygdala at 4.92 to 6.6 mCi, iv administered at 10 mins post SB612111-treatment measured from 10 to 120 mins by PET imaging analysis; type: ADME, organism-based, Macaca mulatta; settings: rhesus monkey, in vivo
[13] = Drug uptake in monkey hypothalamus at 4.92 to 6.6 mCi, iv administered as bolus dose measured at 120 mins by PET imaging analysis; type: ADME, organism-based, Macaca mulatta; settings: rhesus monkey, in vivo, 2 h
[14] = Drug uptake in monkey hypothalamus at 4.92 to 6.6 mCi, iv administered as bolus dose measured up to 20 mins by PET imaging analysis; type: ADME, organism-based, Macaca mulatta; settings: rhesus monkey, in vivo
[15] = Drug uptake in monkey lateral temporal cortex at 4.92 to 6.6 mCi, iv administered as bolus dose measured up to 20 mins by PET imaging analysis; type: ADME, organism-based, Macaca mulatta; settings: rhesus monkey, in vivo
[16] = Drug uptake in monkey lateral temporal cortex at 4.92 to 6.6 mCi, iv administered as bolus dose measured at 120 mins by PET imaging analysis; type: ADME, organism-based, Macaca mulatta; settings: rhesus monkey, in vivo, 2 h
[17] = Drug uptake in monkey caudate at 4.92 to 6.6 mCi, iv administered as bolus dose measured up to 20 mins by PET imaging analysis; type: ADME, organism-based, Macaca mulatta, Caudate nucleus; settings: rhesus monkey, in vivo
[18] = Drug uptake in monkey amygdala at 4.92 to 6.6 mCi, iv administered as bolus dose measured at 120 mins by PET imaging analysis; type: ADME, organism-based, Macaca mulatta; settings: rhesus monkey, in vivo, 2 h
[19] = Drug uptake in monkey cerebellum at 4.92 to 6.6 mCi, iv administered as bolus dose measured up to 20 mins by PET imaging analysis; type: ADME, organism-based, Macaca mulatta; settings: rhesus monkey, in vivo
[20] = Drug uptake in monkey caudate at 4.92 to 6.6 mCi, iv administered as bolus dose measured at 120 mins by PET imaging analysis; type: ADME, organism-based, Macaca mulatta, Caudate nucleus; settings: rhesus monkey, in vivo, 2 h
[21] = Drug uptake in SB612111-pretreated monkey amygdala at 4.92 to 6.6 mCi, iv administered at 10 mins post SB612111-treatment measured within 10 mins by PET imaging analysis; type: ADME, organism-based, Macaca mulatta; settings: rhesus monkey, in vivo
[22] = Drug uptake in monkey amygdala at 4.92 to 6.6 mCi, iv administered as bolus dose measured at 90 mins by PET imaging analysis; type: ADME, organism-based, Macaca mulatta; settings: rhesus monkey, in vivo
[23] = Drug uptake in SB612111-pretreated monkey amygdala at 4.92 to 6.6 mCi, iv administered at 10 mins post SB612111-treatment measured from 10 to 90 mins by PET imaging analysis; type: ADME, organism-based, Macaca mulatta; settings: rhesus monkey, in vivo
[24] = Drug uptake in SB612111-pretreated monkey lateral temporal cortex at 4.92 to 6.6 mCi, iv administered at 10 mins post SB612111-treatment measured from 10 to 90 mins by PET imaging analysis; type: ADME, organism-based, Macaca mulatta; settings: rhesus monkey, in vivo
[25] = Drug uptake in SB612111-pretreated monkey cerebellum at 4.92 to 6.6 mCi, iv administered at 10 mins post SB612111-treatment measured from 10 to 90 mins by PET imaging analysis; type: ADME, organism-based, Macaca mulatta; settings: rhesus monkey, in vivo
[26] = Drug uptake in monkey lateral temporal cortex at 4.92 to 6.6 mCi, iv administered as bolus dose measured at 90 mins by PET imaging analysis; type: ADME, organism-based, Macaca mulatta; settings: rhesus monkey, in vivo
[27] = Drug uptake in monkey caudate at 4.92 to 6.6 mCi, iv administered as bolus dose measured at 90 mins by PET imaging analysis; type: ADME, organism-based, Macaca mulatta, Caudate nucleus; settings: rhesus monkey, in vivo
[28] = Drug uptake in SB612111-pretreated monkey hypothalamus at 4.92 to 6.6 mCi, iv administered at 10 mins post SB612111-treatment measured from 10 to 90 mins by PET imaging analysis; type: ADME, organism-based, Macaca mulatta; settings: rhesus monkey, in vivo
[29] = Drug uptake in SB612111-pretreated monkey caudate at 4.92 to 6.6 mCi, iv administered at 10 mins post SB612111-treatment measured from 10 to 90 mins by PET imaging analysis; type: ADME, organism-based, Macaca mulatta, Caudate nucleus; settings: rhesus monkey, in vivo
[30] = Drug uptake in monkey cerebellum at 4.92 to 6.6 mCi, iv administered as bolus dose measured at 90 mins by PET imaging analysis; type: ADME, organism-based, Macaca mulatta; settings: rhesus monkey, in vivo
[31] = Drug uptake in monkey hypothalamus at 4.92 to 6.6 mCi, iv administered as bolus dose measured at 90 mins by PET imaging analysis; type: ADME, organism-based, Macaca mulatta; settings: rhesus monkey, in vivo
Brain [32] = assay: Drug uptake in rat brain at 6 ug/ml, iv up to 1 hr by LC/MS analysis; type: ADME, organism-based; settings: in vivo
Summary of the method: (§1)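 Male Sprague-Dawley rats (230–280 g), non-anesthetised. Ligand in 25% β-cyclodextrin diluted to 6 μg/mL and given iv via tail vein at 0.5 mL/kg (3 μg/kg), n = 3–4 per group. Rats killed at 10, 20, 40 or 60 min. Hypothalamus and striatum extracted in acetonitrile/0.1% formic acid and quantified by LC-MS/MS against spiked brain standards. Result expressed as %SUV.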

Brain [33] = assay: Drug uptake in rat brain at 6 ug/ml, iv at 10 mins by LC/MS analysis; type: ADME, organism-based; settings: in vivo; summary of the method: as §1
Brain [34] = assay: Drug uptake in rat brain at 6 ug/ml, iv after 1 hr by LC/MS analysis; type: ADME, organism-based; settings: in vivo; summary of the method: as §1
[35] = Lipophilicity, log D of the compound by radiometric method; type: physicochemical; settings: octanol/water
Summary of the method: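 log D at pH 7.4 measured radiometrically on the carbon-11-labelled form of the ligand. Six determinations, reported as mean ± SD.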

Chain of Nociceptin receptor (P41146 whole entry): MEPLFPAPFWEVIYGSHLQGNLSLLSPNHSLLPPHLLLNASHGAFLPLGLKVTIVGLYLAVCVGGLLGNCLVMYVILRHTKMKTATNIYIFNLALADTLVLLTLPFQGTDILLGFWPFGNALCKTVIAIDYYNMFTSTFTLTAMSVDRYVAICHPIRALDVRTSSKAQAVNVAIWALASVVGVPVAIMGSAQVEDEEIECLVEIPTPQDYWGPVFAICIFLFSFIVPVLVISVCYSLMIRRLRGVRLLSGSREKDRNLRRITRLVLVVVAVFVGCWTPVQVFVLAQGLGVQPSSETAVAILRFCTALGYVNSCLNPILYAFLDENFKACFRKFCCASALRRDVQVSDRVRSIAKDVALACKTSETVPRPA

With `NC(=O)[C@H](Cc1ccccc1Cl)CN1CCC2(CC1)OCCc1cc(F)sc12` as the molecule, how does the Ki (Nociceptin receptor) read?
Its Ki is 17.1 nM.

With `CC(C)N(C)C(=O)[C@H](Cc1ccccc1F)CN1CCC2(CC1)OCCc1cc(F)sc12` as the molecule, how does the logD [1] read?
The logD was 4.47.

With `CC(C)N([11CH3])C(=O)[C@@H](Cc1ccccc1F)CN1CCC2(CC1)OCCc1cc(F)sc12` as the molecule, how does the Drug uptake [2] read?
The Drug uptake was “Not Active”.

And the Drug uptake [3]?
Its Drug uptake is “Not Active”.

What about the Drug uptake [4] of the same molecule?
Its Drug uptake is “Active”.

And the Drug uptake [5]?
Its Drug uptake is “Active”.

What about the Drug uptake [6] of the same molecule?
The Drug uptake was “Active”.

What about the Drug uptake [7] of the same molecule?
The Drug uptake was “Not Active”.

And the Drug uptake [8]?
The Drug uptake was “Not Active”.

And the Drug uptake [9]?
Its Drug uptake is “Not Active”.

And the Drug uptake [10]?
The Drug uptake was “Active”.

And the Drug uptake [11]?
The Drug uptake was “Active”.

And the Drug uptake [12]?
Its Drug uptake is “Not Active”.

What about the Drug uptake [13] of the same molecule?
Its Drug uptake is “Not Active”.

What about the Drug uptake [14] of the same molecule?
Its Drug uptake is “Active”.

What about the Drug uptake [15] of the same molecule?
Its Drug uptake is “Active”.

What about the Drug uptake [16] of the same molecule?
Its Drug uptake is “Not Active”.

What about the Drug uptake [17] of the same molecule?
The Drug uptake was “Active”.

What about the Drug uptake [18] of the same molecule?
Its Drug uptake is “Not Active”.

What about the Drug uptake [19] of the same molecule?
Its Drug uptake is “Active”.

What about the Drug uptake [20] of the same molecule?
Its Drug uptake is “Not Active”.

What about the Drug uptake [21] of the same molecule?
The Drug uptake was “Active”.

Which results are given for `[11CH3]NC(=O)[C@@H](Cc1ccccc1Cl)CN1CCC2(CC1)OCCc1cc(F)sc12`?
Drug uptake [22]: Not Active; Drug uptake [23]: Not Active; Drug uptake [4]: Active; Drug uptake [24]: Not Active; Drug uptake [25]: Not Active; Drug uptake [5]: Active; Drug uptake [26]: Not Active; Drug uptake [6]: Active; Drug uptake [27]: Not Active; Drug uptake [10]: Active; Drug uptake [11]: Active; Drug uptake [28]: Not Active; Drug uptake [29]: Not Active; Drug uptake [30]: Not Active; Drug uptake [14]: Active; Drug uptake [15]: Active; Drug uptake [17]: Active; Drug uptake [31]: Not Active; Drug uptake [19]: Active; Drug uptake [21]: Active

Which results are given for `CC(C)N(C)C(=O)[C@@H](Cc1ccccc1F)CN1CCC2(CC1)OCCc1cc(F)sc12`?
Drug uptake (Brain [32]): Active; SUV (Brain [33]): 453%; Drug uptake (Brain [34]): Not Active

For `NC(=O)[C@@H](Cc1ccccc1Cl)CN1CCC2(CC1)OCCc1cc(F)sc12`, which Ki (Nociceptin receptor) is on record?
The Ki was 0.101 nM.

Which results are given for `CNC(=O)[C@@H](Cc1ccccc1F)CN1CCC2(CC1)OCCc1cc(F)sc12` [NOP-1A]?
Drug uptake (Brain [32]): Active; SUV (Brain [33]): 280%; logD [35]: 3.41; Drug uptake (Brain [34]): Not Active

What does the source list for `CNC(=O)[C@@H](Cc1ccccc1Cl)CN1CCC2(CC1)OCCc1cc(F)sc12`?
Drug uptake (Brain [32]): Active; SUV (Brain [33]): 280%; Drug uptake (Brain [34]): Not Active

For `CNC(=O)[C@H](Cc1ccccc1Cl)CN1CCC2(CC1)OCCc1cc(F)sc12`, which logD [1] is on record?
The logD was 3.9.
